High-throughput results: PubChem, several laboratories
This is a sample that favours compounds with a hit; in the whole collection about 2% have one here.
Apaf-1 inh: inhibitors of human Apaf-1 apoptosome, primary screen, biochemical, DEVD-Rh110 fluorescence, uHTS; reconstituted apoptosome caspase-3 activity; inhibition, % at 20 µM; AID 489030, 2010; Apoptotic protease-activating factor 1 (Homo sapiens), O14727; hit rate 0.71% among 330,000; active = inhibition of at least 40% at 20 µM
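Assay system: Apoptosome proteins | Medium: pH 7.5 Hepes buffer with CHAPS, BSA, DTT | Also added: Cytochrome c and DEVD-Rh110 substrate | Times: 30 min plus 50 min, RT | Detection: Rhodamine 110 fluorescence at Ex 480/Em 540 nm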
PAD4 inh: human PAD4 inhibitors, primary screen, biochemical, fluorescence polarization, 1536-well format | inhibition, % at 6.36 µM | AID 485272, 2010 | Protein-arginine deiminase type-4 (Homo sapiens), Q9UM07 | hit rate 0.41% among 330,000 | recombinant PAD4, RCA probe fluorescence polarization;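 active = percent inhibition above a cutoff equal to the mean of all tested compounds plus 3 SD, cut at about 15% in these data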
Target sequence (Q9UM07 whole entry, looked up): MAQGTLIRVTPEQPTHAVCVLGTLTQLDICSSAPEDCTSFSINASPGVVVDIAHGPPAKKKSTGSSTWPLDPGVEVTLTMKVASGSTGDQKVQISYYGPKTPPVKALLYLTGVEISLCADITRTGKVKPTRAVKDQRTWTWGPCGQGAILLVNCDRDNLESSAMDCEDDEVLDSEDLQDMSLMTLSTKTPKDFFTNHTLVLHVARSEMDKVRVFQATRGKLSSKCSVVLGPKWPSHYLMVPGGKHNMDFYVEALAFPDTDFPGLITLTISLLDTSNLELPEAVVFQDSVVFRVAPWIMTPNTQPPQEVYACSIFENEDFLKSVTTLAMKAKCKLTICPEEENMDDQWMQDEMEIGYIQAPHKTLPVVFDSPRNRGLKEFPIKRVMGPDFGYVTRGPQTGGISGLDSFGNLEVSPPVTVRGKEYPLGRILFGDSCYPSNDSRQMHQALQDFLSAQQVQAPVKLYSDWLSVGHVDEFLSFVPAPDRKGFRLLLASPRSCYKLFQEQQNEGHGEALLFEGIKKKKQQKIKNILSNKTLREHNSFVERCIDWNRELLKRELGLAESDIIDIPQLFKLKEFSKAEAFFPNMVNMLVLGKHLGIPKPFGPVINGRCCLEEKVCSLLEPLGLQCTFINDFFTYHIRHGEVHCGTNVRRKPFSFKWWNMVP
Fh CTSL1 inh: Fasciola hepatica cathepsin L1 inhibitors, primary screen, counter-screen for PFM18AAP inhibitor project, biochemical, QFRET, fluorogenic peptide substrate. recombinant F. hepatica cathepsin L1, Z-Leu-Arg-MCA fluorescence. inhibition, % at 5.96 µM. hit rate 0.49% among 300,000. AID 1906, 2009;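 active = inhibition above the mean of all tested compounds plus 3 SD, set per screening campaign, cut at about 17% in these data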
GSTO1 counter: inhibitors of recombinant GSTO1, primary screen, counter-screen for RBBP9 inhibitor project, biochemical, fluorescence polarization. activity-based probe fluorescence polarization. inhibition, % at 5.96 µM. hit rate 1.1% among 300,000. AID 1974, 2009;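 active = inhibition above the campaign mean inhibition plus 3 SD, cut at about 35% in these data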
PP5 inh: PP5 phosphatase inhibitors, primary screen, biochemical, fluorescence | hit rate 0.18% among 320,000 | AID 1987, 2009 | Serine/threonine-protein phosphatase 5 (Homo sapiens), P53041 | purified PP5c, OMFP substrate fluorescence | inhibition, % at 6.7 µM;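 active = inhibition above the campaign's mean inhibition across all tested compounds plus 3 SD, cut at about 9.5% in these data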
UCH37 inh: inhibitors of human UCH37 deubiquitinase, primary screen, biochemical, Ub-AMC cleavage, fluorescence. AID 588478, 2011. Ubiquitin carboxyl-terminal hydrolase isozyme L5 (Homo sapiens), Q9Y5K5. inhibition, % (concentration not given with the values). hit rate 0.33% among 330,000. purified proteasome/UCH37;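 active = mean inhibition over replicate wells above about 20%, limit read from the data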
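Schedule: 30 min plus 25 min, room temperature / Material: human UCH37 within purified proteasomes / Technique: AMC fluorescence intensity at 355/460 nm / Buffer or medium: pH 7.4 Tris-HCl (50 mM) with ovalbumin, ATP-MgCl2, DTT / Controls: wells without proteasome as full block, compound-free enzyme plus substrate as uninhibited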
Large screens that a line does not name were inactive.

CC(=NOCC(=O)Nc1ccccc1Br)c1cccs1	none (no result: Apaf-1 inh, PAD4 inh, Fh CTSL1 inh, GSTO1 counter, PP5 inh)
CC(C)c1c(C(=O)NN=Cc2ccoc2)nnn1-c1nonc1N	none (no result: Apaf-1 inh, PAD4 inh, Fh CTSL1 inh, GSTO1 counter, PP5 inh)
C=CCn1c(=C(C#N)c2nnc3n2CCCCC3)sc(=Cc2ccc(F)cc2)c1=O	none (no result: Apaf-1 inh, PAD4 inh, Fh CTSL1 inh, GSTO1 counter, PP5 inh)
COc1ccc(C(=O)COC(=O)CNC(=O)C2CCCCC2)c(OC)c1	Fh CTSL1 inh 35
CCOC(=O)C(Cc1ccc(O)cc1)NC(=O)CNC(=O)C(CC(C)C)NC(=O)OC(C)(C)C (configuration not stated)	Fh CTSL1 inh 29
O=C(CNC(=O)C1CCCCC1)OCC(=O)c1ccc(Cl)s1	Fh CTSL1 inh 18
CCN(CC)S(=O)(=O)c1ccc(S(=O)(=O)N2CCN(CCC#N)CC2)cc1	none
COC(=O)CCCC1=CC2=C(c3ccccc3)C(=O)C(C)(OC(=O)C3CCCC3)C(=O)C2=CN1Cc1ccco1 (configuration not stated)	none
COc1ccc(N=Cc2nc(-c3ccccc3)oc2OC(C)=O)cc1	Fh CTSL1 inh 20
O=c1c2ccccc2sn1-c1ccc(S(=O)(=O)N2CCCC2)cc1	PAD4 inh 22.7
COC(=O)c1c(NC(=O)c2ccc([N+](=O)[O-])o2)sc2c1CCN(C(C)C)C2	Fh CTSL1 inh 25.6 (no result: UCH37 inh)
Cc1ccc(S(=O)(=O)N(CCC#N)CCN2CCCC2)cc1	Fh CTSL1 inh 78.1
COc1cccc(NC(=O)NCCC2=CCCCC2)c1	none
O=C(/C=C/c1ccccc1)NCC(=O)NN=Cc1ccccc1[N+](=O)[O-]	none (no result: Apaf-1 inh, PAD4 inh, Fh CTSL1 inh, GSTO1 counter, PP5 inh)
Cc1ccc(/C=C2/N=C(c3ccccc3)NNC2=O)cc1	none
CC(=O)ON=C(C)c1ncc(C(F)(F)F)cc1N1CCOCC1	none (no result: Apaf-1 inh, PAD4 inh, Fh CTSL1 inh, GSTO1 counter, PP5 inh)
Cc1nn(-c2ccccc2)c(C)c1C=NNC(=O)c1cc(C23CC4CC(CC(C4)C2)C3)[nH]n1	none (no result: Apaf-1 inh, PAD4 inh, Fh CTSL1 inh, GSTO1 counter, PP5 inh)
O=C(NN=Cc1ccccn1)C1COc2cc3ccccc3cc2O1 (configuration not stated)	none (no result: Apaf-1 inh, PAD4 inh, Fh CTSL1 inh, GSTO1 counter, PP5 inh)
CCCCOCCCNS(=O)(=O)c1ccccc1	none
O=C(C(=NN=Cc1ccc(O)c(O)c1O)c1ccccc1)c1ccccc1	none (no result: Apaf-1 inh, PAD4 inh, Fh CTSL1 inh, GSTO1 counter, PP5 inh)
O=S(=O)(O)c1cccc2cccc(Nc3ccccc3)c12	GSTO1 counter 38
Cc1ccc(C)c(S(=O)(=O)N2CCN(C(=O)Cc3sc(C)nc3-c3ccc(F)cc3)CC2)c1	none (no result: Apaf-1 inh, PAD4 inh, Fh CTSL1 inh, GSTO1 counter, PP5 inh)
CCCCc1ccc(-c2nc(NC(=O)C3C4CCC(O4)C3C(=O)O)sc2C)cc1 (configuration not stated)	PP5 inh 75 (no result: UCH37 inh)
O=C(O)C(S)C(S)C(=O)O (configuration not stated)	GSTO1 counter 64 (no result: Apaf-1 inh, UCH37 inh)
CCOc1cc(/C=C2\SC(=O)N(CC(=O)Nc3ccccc3F)C2=O)cc([N+](=O)[O-])c1O	UCH37 inh 23
CCCCCCCCCCCCCCCC[N+](C)(C)CC	Apaf-1 inh 87
C/C(=N\NS(=O)(=O)c1ccc(C(C)(C)C)cc1)c1ccccc1	none (no result: UCH37 inh)
Cc1cc(C)c([N+](=O)[O-])cc1-c1ccc(C=Nc2c(-c3ccco3)nc3ccccn23)o1	none (no result: Apaf-1 inh, PAD4 inh, Fh CTSL1 inh, GSTO1 counter, PP5 inh)
O=C(NN1C(=O)/C(=C/c2ccc(O)c(O)c2)SC1=S)c1ccccc1	Fh CTSL1 inh 33.6 (no result: UCH37 inh)
COc1cccc(N=Nc2c(N)[nH]n3c(=O)cc(-c4ccccc4)nc23)c1	none
CCc1cc2c(nc1CC)CCN(CC/C(C)=N/OC[C@H]1O[C@H](c3ccccc3)C=C[C@@H]1Oc1ccc(OC)cc1)C2	Apaf-1 inh 43 (no result: PAD4 inh, Fh CTSL1 inh, GSTO1 counter, PP5 inh, UCH37 inh)
Cc1ccc(C)c(NC(=O)C2C3C=CC(O3)C2C(=O)O)c1 (configuration not stated)	none (no result: PAD4 inh, Fh CTSL1 inh, GSTO1 counter, PP5 inh)
Cc1ccc(/C=C/C(=O)OC(C)C(=O)Nc2ccc(Cl)cn2)o1 (configuration not stated)	Fh CTSL1 inh 27.7
CNC(=O)c1cc(Oc2ccc(NC(=O)Nc3ccc(Cl)c(C(F)(F)F)c3)cc2)ccn1	UCH37 inh 31.2 (no result: Fh CTSL1 inh, GSTO1 counter)
CC1CCCC(=NNC(=O)c2ccncc2)C1 (configuration not stated)	none (no result: Apaf-1 inh, PAD4 inh, Fh CTSL1 inh, GSTO1 counter, PP5 inh)
NC(=O)c1ccc(N=Cc2ccc([N+](=O)[O-])s2)cc1	UCH37 inh 62 (no result: Apaf-1 inh)
N#Cc1c(N2CCOCC2)nc(-c2ccco2)c2c1CCCC2	Fh CTSL1 inh 42
CCOc1cccc(C=NNC(=O)c2cc(C3CC3)[nH]n2)c1O	none (no result: Apaf-1 inh, PAD4 inh, Fh CTSL1 inh, GSTO1 counter, PP5 inh)
CN1C(=O)CC(N2CCC(c3nc4ccccc4s3)CC2)C1=O (configuration not stated)	Fh CTSL1 inh 19.1
COc1ccc(CC(=O)OCc2csc(CC(=O)Nc3ccc(C)cc3)n2)cc1	none (no result: Fh CTSL1 inh, GSTO1 counter, PP5 inh)
CC(=O)N1c2ccc3ccccc3c2C2C=CCC2C1c1ccc(Br)cc1 (configuration not stated)	none (no result: Apaf-1 inh, UCH37 inh)
COc1ccccc1-c1cc(C(=O)NN=Cc2ccc(C)o2)c2ccccc2n1	none (no result: Apaf-1 inh, PAD4 inh, Fh CTSL1 inh, GSTO1 counter, PP5 inh)
COc1cc(OC)c2c(-c3ccccc3)cc(=O)oc2c1C(CCN1CCCC(C)C1)c1ccc(N(C)C)cc1 (configuration not stated)	none
COc1ccc(NC(=O)c2cccnc2NCCc2ccccc2)cc1	Fh CTSL1 inh 44.5
CCOc1ccc(C2CC(c3ccc(OC)cc3)n3ncnc3N2)cc1 (configuration not stated)	Fh CTSL1 inh 18.1
CCc1ccc(NC2=NC(C(=O)c3ccccc3)CC(=O)N2)cc1 (configuration not stated)	none
COC(=O)c1c(NC(=O)Cc2ccccc2)sc2c1CC(C)(C)NC2(C)C	none
COc1ccc(NC(=O)C2C3C=CC4(O3)C2C(=O)N(CCN2CCCCC2)C4C(=O)NC2CCCCC2)cc1 (configuration not stated)	Fh CTSL1 inh 40.0
